Data as given in ChEMBL document CHEMBL3232996, “Synthesis and biological evaluation of novel (123)I-labeled 4-(4-iodophenyl)butanoyl-L-prolyl-(2S)-pyrrolidines for imaging prolyl oligopeptidase in vivo” (Eur J Med Chem, 2014).

Experiments:
[1] = Fraction unbound in iv dosed C57Bl/6JRccHsd mouse plasma measured at 40 mins; format: ADME, organism-based
Procedure, shortened: (§1)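 Male mice given 3.6 MBq tracer i.v. via lateral tail vein; blocking groups got POP inhibitor i.p. (50 µmol/kg, 10 mL/kg, 1% DMSO in 0.9% NaCl) 10 min before. Heparinized cardiac blood on ice, gamma-counted, spun 5 min at 2000 g; plasma counted, precipitated with 1.5 volumes acetonitrile, respun; cell-bound, protein-bound and free fractions expressed as % of blood activity; n = 3.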

[2] = Fraction unbound in iv dosed C57Bl/6JRccHsd mouse plasma measured at 160 mins; format: ADME, organism-based
Procedure, shortened: (§2)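 Mice got tracer i.v., some after i.p. KYP-2047 (50 µmol/kg) 10 min before. Cardiac blood was collected at 20, 40, 80 or 160 min and spun 5 min at 2000 g into cells and plasma. Plasma was precipitated with acetonitrile and pellet and supernatant were gamma-counted. Activity in cells, protein-bound and free plasma is given as % of total blood activity, n = 3.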

[3] = Fraction unbound in iv dosed C57Bl/6JRccHsd mouse plasma measured at 160 mins post dose pretreated with 50 umol/kg, ip prolyl oligopeptidase inhibitor KYP-2047 10 mins before compound dosing by SPECT analysis; format: ADME, organism-based; procedure, shortened: as §2
[4] = Drug uptake in iv dosed C57Bl/6JRccHsd mouse blood cells measured at 20 mins; format: ADME, organism-based; conditions: in vivo; procedure, shortened: as §2
[5] = Drug uptake in iv dosed C57Bl/6JRccHsd mouse blood cells measured at 20 mins post dose pretreated with 50 umol/kg, ip prolyl oligopeptidase inhibitor KYP-2047 10 mins before compound dosing by SPECT analysis; format: ADME, organism-based; conditions: in vivo; procedure, shortened: as §2
[6] = Drug uptake in iv dosed C57Bl/6JRccHsd mouse blood cells measured at 40 mins; format: ADME, organism-based; conditions: in vivo; procedure, shortened: as §2
[7] = Plasma protein binding in iv dosed C57Bl/6JRccHsd mouse measured at 40 mins; format: ADME, organism-based; conditions: read-out: PPB (converted); procedure, shortened: as §1
[8] = Plasma protein binding in iv dosed C57Bl/6JRccHsd mouse measured at 160 mins post dose pretreated with 50 umol/kg, ip prolyl oligopeptidase inhibitor KYP-2047 10 mins before compound dosing by SPECT analysis; format: ADME, organism-based; conditions: in vivo; procedure, shortened: as §1
[9] = Biodistribution in left brain hemisphere of iv dosed C57BL/6JRccHsd mouse LPS-induced acute neuroinflammation model dosed 24 hrs after LPS challenge and measured at 80 mins post dose; format: ADME, organism-based; conditions: read-out: Drug uptake
Procedure, shortened: (§3)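 Male mice under isoflurane got a stereotaxic LPS injection (E. coli 055:B5) into the left striatum, with buprenorphine 0.1 mg/kg s.c. for post-operative pain. The right hemisphere served as intact control. Tracer was given i.v. 24 h later. Left and right hemisphere and whole-brain radioactivity were measured 80 min post injection as %ID/g or %ID, n = 3.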

[10] = Biodistribution in right brain hemisphere of iv dosed C57BL/6JRccHsd mouse dosed 24 hrs after LPS challenge and measured at 80 mins post dose; format: ADME, organism-based; conditions: read-out: Drug uptake; procedure, shortened: as §3
[11] = Plasma protein binding in human at 2.5 MBq/ml after 2 hrs by HPLC analysis; format: ADME, cell-free; conditions: read-out: PPB (converted)
[12] = test system: Heart; assay: Biodistribution in C57Bl/6JRccHsd mouse heart at 2.86 +/- 1.26 MBq, iv measured at 80 mins by SPECT analysis; format: ADME, organism-based; conditions: in vivo
Procedure, shortened: (§4)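 Organs excised at 5, 20, 40, 80 or 160 min and radioactivity gamma-counted as %ID/g (brain also as %ID). Blocking groups received KYP-2047 (50 µmol/kg, 10 mL/kg, 1% DMSO in 0.9% NaCl) i.p. 10 min before tracer. Mean ± SD, n = 2–4 per time point. Blocking compared by two-tailed Student's t test.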

[13] = test system: Spleen; assay: Biodistribution in C57Bl/6JRccHsd mouse spleen at 2.86 +/- 1.26 MBq, iv measured at 80 mins by SPECT analysis; format: ADME, organism-based; conditions: in vivo; procedure, shortened: as §4
[14] = test system: Mus musculus; assay: Biodistribution in C57Bl/6JRccHsd mouse testis at 2.86 +/- 1.26 MBq, iv measured at 80 mins by SPECT analysis; format: ADME, organism-based; conditions: in vivo; procedure, shortened: as §4
[15] = Biodistribution in C57Bl/6JRccHsd mouse urine at 2.86 +/- 1.26 MBq, iv measured at 80 mins by SPECT analysis; format: ADME, organism-based; conditions: in vivo; procedure, shortened: as §4
[16] = test system: Muscle tissue; assay: Biodistribution in C57Bl/6JRccHsd mouse muscle at 2.86 +/- 1.26 MBq, iv measured at 80 mins by SPECT analysis; format: ADME, organism-based; conditions: in vivo; procedure, shortened: as §4
[17] = test system: Brain; assay: Biodistribution in C57Bl/6JRccHsd mouse brain at 2.86 +/- 1.26 MBq, iv measured at 80 mins by SPECT analysis; format: ADME, organism-based; conditions: in vivo; procedure, shortened: as §4
[18] = test system: Blood; assay: Biodistribution in C57Bl/6JRccHsd mouse blood at 2.86 +/- 1.26 MBq, iv measured at 80 mins post dose pretreated with 50 umol/kg, ip prolyl oligopeptidase inhibitor KYP-2047 10 mins before compound dosing by SPECT analysis; format: ADME, organism-based; conditions: in vivo; procedure, shortened: as §4
[19] = test system: Heart; assay: Biodistribution in C57Bl/6JRccHsd mouse heart at 2.86 +/- 1.26 MBq, iv measured at 80 mins post dose pretreated with 50 umol/kg, ip prolyl oligopeptidase inhibitor KYP-2047 10 mins before compound dosing by SPECT analysis; format: ADME, organism-based; conditions: in vivo; procedure, shortened: as §4
[20] = test system: Mus musculus; assay: Biodistribution in C57Bl/6JRccHsd mouse testis at 2.86 +/- 1.26 MBq, iv measured at 80 mins post dose pretreated with 50 umol/kg, ip prolyl oligopeptidase inhibitor KYP-2047 10 mins before compound dosing by SPECT analysis; format: ADME, organism-based; conditions: in vivo; procedure, shortened: as §4
[21] = test system: Muscle tissue; assay: Biodistribution in C57Bl/6JRccHsd mouse muscle at 2.86 +/- 1.26 MBq, iv measured at 80 mins post dose pretreated with 50 umol/kg, ip prolyl oligopeptidase inhibitor KYP-2047 10 mins before compound dosing by SPECT analysis; format: ADME, organism-based; conditions: in vivo; procedure, shortened: as §4
[22] = test system: Mus musculus; assay: Biodistribution in C57Bl/6JRccHsd mouse tongue at 2.86 +/- 1.26 MBq, iv measured at 80 mins post dose pretreated with 50 umol/kg, ip prolyl oligopeptidase inhibitor KYP-2047 10 mins before compound dosing by SPECT analysis; format: ADME, organism-based; conditions: in vivo; procedure, shortened: as §4
[23] = test system: Brain; assay: Biodistribution in C57Bl/6JRccHsd mouse brain at 2.86 +/- 1.26 MBq, iv measured at 80 mins post dose pretreated with 50 umol/kg, ip prolyl oligopeptidase inhibitor KYP-2047 10 mins before compound dosing by SPECT analysis; format: ADME, organism-based; conditions: in vivo; procedure, shortened: as §4
[24] = test system: Brain; assay: Biodistribution in C57Bl/6JRccHsd mouse brain at 2.86 +/- 1.26 MBq, iv measured at 40 mins by SPECT analysis; format: ADME, organism-based; conditions: in vivo; procedure, shortened: as §4
[25] = test system: Mus musculus; assay: Retention time in C57Bl/6JRccHsd mouse plasma at 3.6 MBq, iv measured at 20 mins by HPLC analysis; format: ADME, organism-based
Procedure, shortened: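 Male mice given 3.6 MBq i.v.; cardiac plasma deproteinized with acetonitrile, supernatant run on C18 radio-HPLC gradient, 0.65 min fractions gamma-counted, activity expressed as cpm/total cpm.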

[26] = test system: Blood; assay: Biodistribution in C57Bl/6JRccHsd mouse blood at 2.86 +/- 1.26 MBq, iv measured at 20 mins by SPECT analysis; format: ADME, organism-based; conditions: in vivo; procedure, shortened: as §4
[27] = test system: Blood; assay: Biodistribution in C57Bl/6JRccHsd mouse blood at 2.86 +/- 1.26 MBq, iv measured at 160 mins post dose pretreated with 50 umol/kg, ip prolyl oligopeptidase inhibitor KYP-2047 10 mins before compound dosing by SPECT analysis; format: ADME, organism-based; conditions: in vivo; procedure, shortened: as §4

- fraction unbound at 40 min [1]: 0.08
- fraction unbound at 160 min [2]: 0.26
- fraction unbound at 160 min [3]: 0.58
- Drug uptake [4]: 95%
- Drug uptake [5]: 53%
- Drug uptake [6]: 90%
- fraction unbound at 40 min [7]: 0.98
- PPB [8]: 0%
- tissue uptake at 80 min [9]: 1.34 %ID/g
- tissue uptake at 80 min [10]: 1.09 %ID/g
- fraction unbound at 2 h, 2.5 MBq/ml [11]: 0.937
- Drug uptake [12]: 12.2 % ID/g
- Drug uptake [13]: 10.56 % ID/g
- Drug uptake [14]: 0.55 % ID/g
- Drug uptake [15]: 2.23 % ID/g
- Drug uptake [16]: 2.15 % ID/g
- Drug uptake [17]: 0.62 % ID/g
- Drug uptake [18]: 2.69 % ID/g
- Drug uptake [19]: 1.34 % ID/g
- Drug uptake [20]: 0.57 % ID/g
- Drug uptake [21]: 0.59 % ID/g
- Drug uptake [22]: 1.44 % ID/g
- Drug uptake [23]: 0.08 % ID/g
- Drug uptake [24]: 0.76 %ID
- Retention_time [25]: 7.15 min
- Drug uptake [26]: 8.5 % ID/g
- Drug uptake [27]: 1 % ID/g
Structure (SMILES): N#C[C@@H]1CCCN1C(=O)[C@@H]1CCCN1C(=O)CCCc1ccc([123I])cc1
